Experimental data as given in ChEMBL document CHEMBL4190394, “Discovery of Novel Pazopanib-Based HDAC and VEGFR Dual Inhibitors Targeting Cancer Epigenetics and Angiogenesis Simultaneously” (J Med Chem, 2018).
Calls of active or inactive are those of the source. The rule behind the calls is not given here.

What was measured:
[1] = system: HEL; assay: Antiproliferative activity against human HEL cells after 72 hrs by MTT assay; format: functional, cell-based
[2] = system: PC-3; assay: Antiproliferative activity against human PC3 cells after 72 hrs by MTT assay; format: functional, cell-based; conditions: PC-3, 72 h
[3] = system: K562; assay: Antiproliferative activity against human K562 cells after 72 hrs by MTT assay; format: functional, cell-based; conditions: K562, 72 h
[4] = system: MOLT-4; assay: Antiproliferative activity against human MOLT4 cells after 72 hrs by MTT assay; format: functional, cell-based; conditions: MOLT-4, 72 h
[5] = system: KG-1; assay: Antiproliferative activity against human KG1 cells after 72 hrs by MTT assay; format: functional, cell-based; conditions: KG-1, 72 h
[6] = target: Histone deacetylase; format: protein assay, Homo sapiens
[7] = target: T1, Vascular endothelial growth factor receptor 2 (Homo sapiens, UniProt P35968); assay: Inhibition of VEGFR-2 (unknown origin) at 0.2 uM after 40 mins by kinase-Glo assay relative to control
Procedure, shortened: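 VEGFR-2 tested at a single 200 nM concentration in a Kinase-Glo assay. Compound, kinase, substrate and ATP incubated 40 min at room temperature, then Kinase-Glo reagent added for 15 min and luminescence read. Inhibition rate reported. Replicates n ≥ 2.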

[8] = system: HT-29; assay: Antiproliferative activity against human HT-29 cells after 72 hrs by MTT assay; format: functional, cell-based; conditions: HT-29, 72 h
[9] = target: Histone deacetylase 3 (Homo sapiens, UniProt O15379)
[10] = system: MDA-MB-231; assay: Antiproliferative activity against human MDA-MB-231 cells after 72 hrs by MTT assay; format: functional, cell-based; conditions: MDA-MB-231, 72 h
[11] = target: Histone deacetylase 1 (Homo sapiens, UniProt Q13547); assay: Inhibition of HDAC1 (unknown origin) using fluorogenic substrate preincubated for 5 mins followed by substrate addition measured after 30 mins by fluorescence-based assay
[12] = system: ACHN; assay: Antiproliferative activity against human ACHN cells after 72 hrs by MTT assay; format: functional, cell-based
[13] = target: Histone deacetylase 2 (Homo sapiens, UniProt Q92769)
[14] = system: AGS; assay: Antiproliferative activity against human AGS cells after 72 hrs by MTT assay; format: functional, cell-based
[15] = system: HT-1080; assay: Antiproliferative activity against human HT1080 cells after 72 hrs by MTT assay; format: functional, cell-based; conditions: HT-1080, 72 h
[16] = system: HeLa; assay: Antiproliferative activity against human HeLa cells after 72 hrs by MTT assay; format: functional, cell-based
[17] = target: Protein deacetylase HDAC6 (Homo sapiens, UniProt Q9UBN7); assay: Inhibition of HDAC6 (unknown origin) using fluorogenic Boc-Lys(acetyl)-AMC as substrate preincubated for 5 mins followed by substrate addition measured after 30 mins by fluorescence-based assay
[18] = target: Histone deacetylase 8 (Homo sapiens, UniProt Q9BY41); assay: Inhibition of HDAC8 (unknown origin) using fluorogenic Boc-Lys(trifluoroacetyl)-AMC as substrate preincubated for 5 mins followed by substrate addition measured after 30 mins by fluorescence-based assay
[19] = target: T1, Vascular endothelial growth factor receptor 2; assay: Inhibition of VEGF-stimulated VEGFR2 phosphorylation in human HUVEC cells at 100 nM preincubated for 2 hrs followed by VEGF stimulation by Western blot analysis; format: cell-based
Procedure, shortened: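 HUVECs pretreated 2 h with compound or DMSO, then stimulated with VEGF (50 ng/ml). Cells lysed in ice-cold RIPA and protein measured by BCA. Lysates run on SDS-PAGE and immunoblotted for phospho-VEGFR-2, with total VEGFR-2 as loading control. Detection by ECL.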

[20] = system: HT-29; assay: Antitumor activity against human HT-29 cells xenografted in BALB/c nu mouse assessed as tumor growth inhibition at 50 mg/kg, po administered for 25 consecutive days measured every 3 days during compound dosing relative to control; format: functional; conditions: HT-29, po, read-out: TGI
Procedure, shortened: (§1)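 HT-29 cells (1×10^7) implanted s.c. in right flank of male BALB/c-nu mice aged 5–6 weeks. At about 100 mm³ (day 10), mice randomized 6 per group and dosed orally for 25 consecutive days. Controls received PBS with 5% DMSO. T/C is mean RTV (Vt/V0) treated over control. TGI taken from final tumor weights. Student's two-tailed t test.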

[21] = system: HT-29; assay: Antitumor activity against human HT-29 cells xenografted in BALB/c nu mouse assessed as tumor growth level at 50 mg/kg, po administered for 25 consecutive days measured every 3 days during compound dosing relative to control; format: functional; procedure, shortened: as §1
[22] = system: HUVEC; assay: Antiangiogenic activity in human HUVEC cells assessed as reduction in capillary-like tubular network formation at 0.1 uM after 6 hrs by phase-contrast microscopy; format: functional, cell-based
Procedure, shortened: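 HUVECs trypsinized and seeded at 40000/well on Matrigel polymerized 0.5 h at 37 °C. Cells held 6 h at 37 °C in M199 with 5% FBS, with compound or DMSO. Tube formation viewed and photographed by phase-contrast microscopy at 200 magnification. Three independent experiments.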

[23] = system: Thoracic aorta; assay: Antiangiogenic activity in Sprague-Dawley rat thoracic aorta ring assessed as reduction in micro-vessel growth at 5 uM treated every day for 6 days by matrigel-based inverted microscopic analysis relative to control; format: functional, tissue-based
Procedure, shortened: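 Aortas taken from 4–6-week-old Sprague–Dawley rats, cut into 1-mm rings and embedded in Matrigel. Rings held 30 min at 37 °C, 5% CO2, then treated daily for 6 days with compound or 0.5% DMSO vehicle. Microvessel outgrowth photographed on day 7 at ×200. Three independent experiments.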

T1 sequence (P35968 whole entry): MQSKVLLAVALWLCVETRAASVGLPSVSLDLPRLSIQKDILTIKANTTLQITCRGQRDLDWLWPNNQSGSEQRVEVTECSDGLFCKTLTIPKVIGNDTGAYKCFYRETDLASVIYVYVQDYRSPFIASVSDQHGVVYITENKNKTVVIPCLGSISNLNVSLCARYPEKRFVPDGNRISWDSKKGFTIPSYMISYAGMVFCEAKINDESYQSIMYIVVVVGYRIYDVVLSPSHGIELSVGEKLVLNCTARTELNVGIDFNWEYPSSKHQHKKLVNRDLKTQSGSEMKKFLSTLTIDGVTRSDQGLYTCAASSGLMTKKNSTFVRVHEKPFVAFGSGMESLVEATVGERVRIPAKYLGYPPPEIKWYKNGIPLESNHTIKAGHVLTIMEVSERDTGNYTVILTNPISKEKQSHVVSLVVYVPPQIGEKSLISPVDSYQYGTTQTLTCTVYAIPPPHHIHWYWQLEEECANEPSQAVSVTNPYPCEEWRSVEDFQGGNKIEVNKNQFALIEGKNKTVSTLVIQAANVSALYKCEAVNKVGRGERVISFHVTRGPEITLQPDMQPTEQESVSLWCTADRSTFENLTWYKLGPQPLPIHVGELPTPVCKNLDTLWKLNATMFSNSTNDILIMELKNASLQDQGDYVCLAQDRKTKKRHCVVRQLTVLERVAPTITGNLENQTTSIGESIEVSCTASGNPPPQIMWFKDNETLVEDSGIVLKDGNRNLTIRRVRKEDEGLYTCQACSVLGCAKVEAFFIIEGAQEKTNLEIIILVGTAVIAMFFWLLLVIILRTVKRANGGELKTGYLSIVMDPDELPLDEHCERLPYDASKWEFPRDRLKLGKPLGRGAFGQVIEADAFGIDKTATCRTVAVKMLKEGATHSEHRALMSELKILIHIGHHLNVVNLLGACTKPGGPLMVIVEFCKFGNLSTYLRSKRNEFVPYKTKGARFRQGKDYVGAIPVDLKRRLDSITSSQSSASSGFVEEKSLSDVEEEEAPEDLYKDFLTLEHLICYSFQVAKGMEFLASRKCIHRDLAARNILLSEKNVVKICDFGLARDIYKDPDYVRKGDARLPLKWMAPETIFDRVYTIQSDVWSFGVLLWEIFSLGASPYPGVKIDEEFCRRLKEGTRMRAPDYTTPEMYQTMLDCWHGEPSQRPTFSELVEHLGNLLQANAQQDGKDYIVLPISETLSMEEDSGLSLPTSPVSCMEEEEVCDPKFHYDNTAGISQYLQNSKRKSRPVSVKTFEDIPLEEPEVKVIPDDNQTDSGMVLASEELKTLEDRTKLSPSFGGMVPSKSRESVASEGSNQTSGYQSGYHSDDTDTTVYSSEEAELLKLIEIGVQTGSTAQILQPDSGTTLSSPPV
Sequence of Histone deacetylase 2 (Q92769 whole entry): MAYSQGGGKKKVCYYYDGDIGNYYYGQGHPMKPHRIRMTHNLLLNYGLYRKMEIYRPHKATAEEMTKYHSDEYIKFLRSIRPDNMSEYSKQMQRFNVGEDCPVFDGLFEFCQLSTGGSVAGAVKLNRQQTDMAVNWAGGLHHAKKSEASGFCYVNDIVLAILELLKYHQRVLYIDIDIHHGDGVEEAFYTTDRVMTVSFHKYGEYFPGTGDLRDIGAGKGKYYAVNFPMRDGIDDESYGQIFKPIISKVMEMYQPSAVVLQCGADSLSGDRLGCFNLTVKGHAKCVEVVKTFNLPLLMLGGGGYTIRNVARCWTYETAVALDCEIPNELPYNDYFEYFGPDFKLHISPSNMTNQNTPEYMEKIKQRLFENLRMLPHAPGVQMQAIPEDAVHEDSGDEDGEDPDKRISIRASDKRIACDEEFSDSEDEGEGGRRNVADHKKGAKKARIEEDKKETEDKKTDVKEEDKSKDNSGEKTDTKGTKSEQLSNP
Sequence of Histone deacetylase 1 (Q13547 whole entry): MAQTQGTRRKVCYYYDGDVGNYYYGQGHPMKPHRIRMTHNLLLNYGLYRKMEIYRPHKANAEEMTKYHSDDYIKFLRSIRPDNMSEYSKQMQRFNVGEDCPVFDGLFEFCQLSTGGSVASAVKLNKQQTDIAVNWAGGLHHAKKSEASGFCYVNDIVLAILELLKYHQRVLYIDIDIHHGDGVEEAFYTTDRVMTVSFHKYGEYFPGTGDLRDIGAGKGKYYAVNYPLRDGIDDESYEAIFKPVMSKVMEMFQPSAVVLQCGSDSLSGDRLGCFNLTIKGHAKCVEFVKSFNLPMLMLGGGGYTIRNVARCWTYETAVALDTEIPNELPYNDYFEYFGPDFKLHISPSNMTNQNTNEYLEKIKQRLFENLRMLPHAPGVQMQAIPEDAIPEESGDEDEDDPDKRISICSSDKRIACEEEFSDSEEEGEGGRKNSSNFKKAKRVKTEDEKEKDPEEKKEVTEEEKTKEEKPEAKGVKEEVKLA
Sequence of Histone deacetylase 3 (O15379 whole entry): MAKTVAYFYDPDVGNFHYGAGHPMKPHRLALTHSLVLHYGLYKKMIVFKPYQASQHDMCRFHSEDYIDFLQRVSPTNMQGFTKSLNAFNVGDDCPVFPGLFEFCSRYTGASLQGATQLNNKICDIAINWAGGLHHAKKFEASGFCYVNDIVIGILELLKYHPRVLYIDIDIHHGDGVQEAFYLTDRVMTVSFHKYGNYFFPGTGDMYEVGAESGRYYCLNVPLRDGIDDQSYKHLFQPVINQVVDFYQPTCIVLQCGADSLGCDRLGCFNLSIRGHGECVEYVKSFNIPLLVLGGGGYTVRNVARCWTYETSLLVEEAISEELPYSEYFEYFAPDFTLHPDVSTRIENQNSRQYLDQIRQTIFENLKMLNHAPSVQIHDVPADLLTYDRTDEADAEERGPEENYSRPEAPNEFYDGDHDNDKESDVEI
Sequence of Protein deacetylase HDAC6 (Q9UBN7 whole entry): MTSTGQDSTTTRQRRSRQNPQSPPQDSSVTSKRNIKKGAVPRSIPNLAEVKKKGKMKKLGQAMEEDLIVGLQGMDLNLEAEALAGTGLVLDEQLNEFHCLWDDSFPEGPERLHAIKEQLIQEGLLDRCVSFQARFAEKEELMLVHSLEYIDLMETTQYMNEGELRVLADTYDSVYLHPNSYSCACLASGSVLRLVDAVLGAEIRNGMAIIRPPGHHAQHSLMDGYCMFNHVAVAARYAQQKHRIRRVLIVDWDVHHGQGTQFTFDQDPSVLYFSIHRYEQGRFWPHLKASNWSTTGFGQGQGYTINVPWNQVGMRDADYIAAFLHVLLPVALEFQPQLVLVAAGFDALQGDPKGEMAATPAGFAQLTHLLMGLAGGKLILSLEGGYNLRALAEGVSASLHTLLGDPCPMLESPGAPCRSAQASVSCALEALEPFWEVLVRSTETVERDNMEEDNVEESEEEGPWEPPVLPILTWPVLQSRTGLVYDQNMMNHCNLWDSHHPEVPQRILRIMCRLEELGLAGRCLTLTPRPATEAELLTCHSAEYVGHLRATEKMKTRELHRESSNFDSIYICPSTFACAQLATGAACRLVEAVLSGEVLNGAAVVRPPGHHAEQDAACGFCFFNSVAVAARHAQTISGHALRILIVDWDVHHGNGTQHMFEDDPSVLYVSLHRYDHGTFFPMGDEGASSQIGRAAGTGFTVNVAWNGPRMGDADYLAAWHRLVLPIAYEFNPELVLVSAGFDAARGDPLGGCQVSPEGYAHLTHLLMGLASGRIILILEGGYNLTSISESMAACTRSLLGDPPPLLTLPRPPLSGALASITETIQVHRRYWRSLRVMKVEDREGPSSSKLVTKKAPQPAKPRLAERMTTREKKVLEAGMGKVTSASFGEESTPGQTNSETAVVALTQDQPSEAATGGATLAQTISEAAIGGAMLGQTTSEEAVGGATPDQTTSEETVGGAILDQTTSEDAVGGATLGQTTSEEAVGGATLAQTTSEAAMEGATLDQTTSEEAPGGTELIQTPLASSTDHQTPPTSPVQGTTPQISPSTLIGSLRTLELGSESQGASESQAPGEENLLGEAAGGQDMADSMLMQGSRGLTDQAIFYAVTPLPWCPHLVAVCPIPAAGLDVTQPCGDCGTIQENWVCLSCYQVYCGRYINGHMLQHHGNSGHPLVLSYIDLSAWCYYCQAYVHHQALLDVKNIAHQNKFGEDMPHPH
Sequence of Histone deacetylase 8 (Q9BY41 whole entry): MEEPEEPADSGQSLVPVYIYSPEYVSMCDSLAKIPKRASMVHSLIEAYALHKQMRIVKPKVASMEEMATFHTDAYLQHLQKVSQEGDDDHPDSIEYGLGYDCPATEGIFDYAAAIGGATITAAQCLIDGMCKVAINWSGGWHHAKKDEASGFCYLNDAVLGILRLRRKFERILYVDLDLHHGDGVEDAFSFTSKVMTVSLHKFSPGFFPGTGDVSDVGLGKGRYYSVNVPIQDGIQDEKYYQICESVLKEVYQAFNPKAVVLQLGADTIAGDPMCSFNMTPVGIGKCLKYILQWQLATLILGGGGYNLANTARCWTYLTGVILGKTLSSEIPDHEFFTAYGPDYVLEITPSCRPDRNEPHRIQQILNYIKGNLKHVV

SMILES	IC50 [1]	IC50 [2]	IC50 [3]	IC50 [4]	IC50 [5]	IC50 [6]	inhibition [7]	further results
Cc1c2ccc(N(C)c3ccnc(Nc4ccc(C(=O)NCCCCCCC(=O)Nc5ccccc5N)cc4)n3)cc2nn1C	1160 nM	> 5000 nM	4150 nM	1150 nM	3140 nM	5000 nM	93%	–
Cc1c2ccc(N(C)c3ccnc(Nc4ccc(C(=O)NCCCCCCCC(=O)Nc5ccccc5N)cc4)n3)cc2nn1C	490 nM	> 5000 nM	3970 nM	560 nM	2680 nM	8700 nM	92%	IC50 [8]: 2960 nM; IC50 [9]: 660 nM; IC50 [10]: 2570 nM; IC50 [11]: 1460 nM; IC50 [12]: 3620 nM; IC50 [13]: 1260 nM; IC50 [14]: > 5000 nM; IC50 [15]: > 5000 nM; IC50 [16]: 3070 nM
Cc1c2ccc(N(C)c3ccnc(Nc4ccc(C(=O)NCCC(=O)Nc5ccccc5N)cc4)n3)cc2nn1C	–	–	–	–	–	> 20000 nM	97%	–
Cc1c2ccc(N(C)c3ccnc(Nc4ccc(/C=C/C(=O)NO)cc4)n3)cc2nn1C	750 nM	1600 nM	1660 nM	590 nM	1020 nM	1400 nM	95%	IC50 [8]: 2960 nM; IC50 [10]: 2590 nM; IC50 [12]: 3850 nM; IC50 [13]: 5300 nM; IC50 [14]: > 5000 nM; IC50 [15]: 3250 nM; IC50 [16]: 4930 nM; IC50 [17]: 1030 nM; IC50 [18]: 2890 nM
Cc1c2ccc(N(C)c3ccnc(Nc4cccc(C(=O)Nc5ccccc5N)c4)n3)cc2nn1C	–	–	–	–	–	21300 nM	63%	–
Cc1c2ccc(N(C)c3ccnc(Nc4ccc(C(=O)NCCCCCC(=O)Nc5ccccc5N)cc4)n3)cc2nn1C	2060 nM	> 5000 nM	4310 nM	870 nM	3150 nM	3000 nM	95%	–
Cc1ccc(Nc2nccc(N(C)c3ccc4c(C)n(C)nc4c3)n2)cc1C(=O)NO	–	–	–	–	–	> 20000 nM	74%	–
Cc1ccc(Nc2nccc(N(C)c3ccc4c(C)n(C)nc4c3)n2)cc1C(=O)NCCCCCC(=O)NO	–	–	–	–	–	820 nM	87%	–
Cc1c2ccc(N(C)c3ccnc(Nc4ccc(C(=O)NCC(=O)NO)cc4)n3)cc2nn1C	–	–	–	–	–	> 20000 nM	95%	–
Cc1c2ccc(N(C)c3ccnc(Nc4ccc(C(=O)NCCC(=O)NO)cc4)n3)cc2nn1C	–	–	–	–	–	> 20000 nM	99%	–
Cc1c2ccc(N(C)c3ccnc(Nc4ccc(C(=O)NO)cc4)n3)cc2nn1C	–	–	–	–	–	11300 nM	99%	–
Cc1c2ccc(N(C)c3ccnc(Nc4ccc(C(=O)NCCCCC(=O)NO)cc4)n3)cc2nn1C	–	–	–	–	–	680 nM	94%	–
Cc1c2ccc(N(C)c3ccnc(Nc4ccc(C(=O)NCCCC(=O)NO)cc4)n3)cc2nn1C	–	–	–	–	–	19800 nM	99%	–
Cc1c2ccc(N(C)c3ccnc(Nc4ccc(C(=O)NCCCCCC(=O)NO)cc4)n3)cc2nn1C	2560 nM	> 5000 nM	2890 nM	600 nM	2310 nM	17 nM	98%	IC50 [15]: > 5000 nM
Cc1c2ccc(N(C)c3ccnc(Nc4cccc(/C=C/C(=O)NO)c4)n3)cc2nn1C	–	–	–	–	–	3000 nM	97%	–
Cc1c2ccc(N(C)c3ccnc(Nc4ccc(C(=O)NCCCC(=O)Nc5ccccc5N)cc4)n3)cc2nn1C	–	–	–	–	–	19000 nM	96%	–
Cc1c2ccc(N(C)c3ccnc(Nc4ccc(C(=O)NCCCCCCCC(=O)NO)cc4)n3)cc2nn1C	1040 nM	3420 nM	1100 nM	270 nM	930 nM	25 nM	92%	IC50 [15]: > 5000 nM
Cc1c2ccc(N(C)c3ccnc(Nc4cccc(C(=O)NO)c4)n3)cc2nn1C	–	–	–	–	–	> 20000 nM	77%	–
Nc1ccccc1NC(=O)c1ccc(CNC(=O)OCc2cccnc2)cc1 [ENTINOSTAT]	440 nM	> 5000 nM	3660 nM	450 nM	> 5000 nM	–	–	IC50 [8]: 3100 nM; inhibition [19]: inactive; IC50 [10]: 2550 nM; IC50 [12]: 2400 nM; IC50 [14]: 340 nM; IC50 [15]: > 5000 nM; IC50 [16]: > 5000 nM
Cc1c2ccc(N(C)c3ccnc(Nc4ccc(C(=O)NCC(=O)Nc5ccccc5N)cc4)n3)cc2nn1C	–	–	–	–	–	> 20000 nM	98%	–
Cc1c2ccc(N(C)c3ccnc(Nc4cccc(C(=O)NCCCCCC(=O)NO)c4)n3)cc2nn1C	–	–	–	–	–	180 nM	90%	–
Cc1c2ccc(N(C)c3ccnc(Nc4ccc(C(=O)NCCCCC(=O)Nc5ccccc5N)cc4)n3)cc2nn1C	–	–	–	–	–	15100 nM	94%	–
Cc1ccc(Nc2nccc(N(C)c3ccc4c(C)n(C)nc4c3)n2)cc1S(N)(=O)=O [PAZOPANIB]	> 5000 nM	> 5000 nM	> 5000 nM	> 5000 nM	> 5000 nM	–	95%	IC50 [8]: > 5000 nM; inhibition [19]: Active; inhibition in vivo at 50 mg/kg [20]: 44%; IC50 [10]: > 5000 nM; T/C [21]: 61%; Activity [22]: Active; IC50 [12]: > 5000 nM; Activity [23]: Active; IC50 [14]: > 5000 nM; IC50 [15]: > 5000 nM; IC50 [16]: > 5000 nM
